Shown are actives, neighbours in structure and some others; about 2% of the full set was active somewhere.
CAL PDZ FP-1: blocks peptide binding to the human CAL PDZ domain; actives 0.92% (n = 300,000); Q9HD26; purified CAL PDZ, TMR-peptide fluorescence polarization, 1 h; inhibition, % at 24.9 µM;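 active = mean inhibition of at least 30% with at least half of replicates also reaching 30%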;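 note: 0% = DMSO neutral control and 100% = excess unlabeled competitor peptide PRC23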
PKA-R2B act: activates the human PKA-R2B holoenzyme complex. PKA-R2B holoenzyme dissociation, Cy5-IP20 fluorescence polarization; R2B truncated from residue 108, S112A mutant; 0% DMSO only, 100% 113 µM cGMP. activation, % at 11.4 µM. actives 0.079% (n = 340,000);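 active = activation above a cutoff set at the mean over all compounds plus 3 SD, cut at about 18% in these data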;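 note: higher means more holoenzyme dissociation and a rise in polarization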
CAL PDZ FP-2: blocks peptide binding to human CAL PDZ domain; inhibition, % at 20 µM; purified CAL PDZ, TMR-peptide fluorescence polarization, 1 h; Q9HD26; actives 0.02% (n = 330,000);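 active = highest replicate inhibition of at least 40%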;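 note: plate controls were DMSO neutral control wells for no effect and unlabeled competitor peptide control wells for full effect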
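Read-out basis: mP drop reported as inhibition | Assay system: Tagged CAL PDZ protein CerCALP, purified | Benchmarks: Unlabelled peptide for full inhibition, DMSO wells as neutral | Schedule: 1 h incubation at room temperature before polarization reading | Buffer or medium: Sodium phosphate/NaCl buffer pH 7.4 with TCEP, IgG, Thesit | Doses: Single point, 20 µM | Measured by: Fluorescence polarization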
NTR1 ag: agonists of human neurotensin receptor NTR1 | P30989 | NTR1-U2OS beta-arrestin-GFP spot imaging, agonist mode | activation, % at 20 µM | actives 0.17% (n = 330,000) | AID 493036;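 active = activation at or above 40% of the spot to cytoplasm intensity ratio, with at least 20 cells analyzed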;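 note: 0% = DMSO without peptide and 100% = 100 nM NTR1 peptide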
Target sequence (P30989 whole entry, looked up): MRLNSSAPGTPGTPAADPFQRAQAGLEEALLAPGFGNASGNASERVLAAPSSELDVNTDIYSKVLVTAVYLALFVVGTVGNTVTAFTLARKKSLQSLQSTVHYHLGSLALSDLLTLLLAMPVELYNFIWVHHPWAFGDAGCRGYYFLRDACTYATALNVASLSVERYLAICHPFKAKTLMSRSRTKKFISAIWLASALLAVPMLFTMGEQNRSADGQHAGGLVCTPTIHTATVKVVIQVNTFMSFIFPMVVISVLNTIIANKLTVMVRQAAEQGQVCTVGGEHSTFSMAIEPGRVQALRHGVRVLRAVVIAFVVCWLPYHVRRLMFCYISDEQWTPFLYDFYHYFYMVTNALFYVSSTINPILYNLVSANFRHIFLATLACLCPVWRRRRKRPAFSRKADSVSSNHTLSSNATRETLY
PKA-R1A act: activates the PKA-R1A holoenzyme complex. actives 0.083% (n = 340,000). AID 504707. P00514+P68181. PKA-R1A dissociation, Cy5-IP20 fluorescence polarization; scaled: DMSO 0%, 113 µM cGMP 100%. activation, % at 11.4 µM;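 active = percent activation above the mean of all tested compounds plus 3 SD, cut at about 19% in these data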;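 note: higher means more PKAc released from R1A so a rise in polarization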
dFosB act: mouse delta FosB homodimer activation. P13346. purified delta FosB, TAMRA-CDK5 oligo fluorescence polarization; percent of positive-control signal above neutral wells. activation, % at 25 µM. actives 0.99% (n = 340,000). AID 493131;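 active = mean activation above about 17%, with every replicate also reaching it, limit read from the data, passing the limit was not always enough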
* marks the source's active call; other numbers are inactive results; / = no result shown.

SMILES | CAL PDZ FP-1 | PKA-R2B act | CAL PDZ FP-2 | NTR1 ag | PKA-R1A act | dFosB act
COc1ccc(OC)c(Nc2nc(NCCO)c3ccccc3n2)c1 | 7 | 4 | 1 | 5 | 2 | 31*
O=C(NN(CC(O)COc1ccccc1)CC(O)COc1ccccc1)c1ccccc1 (centres undefined) | / | -1 | -4 | 0 | 8 | -12
O=C1/C(=C/c2cccs2)SC(=S)N1CCC(=O)N1CCCCC1CCO (centres undefined) | -4 | -10 | 1 | 4 | -13 | -8
O=C(COc1ccc(C(=O)O)cc1)Nc1cccc(C(F)(F)F)c1 | 2 | -4 | 1 | 1 | -5 | -11
C/C(CC(=O)Nc1ccccc1C)=N\NC(=O)Cc1csc(N)n1 | 44* | -2 | -1 | 0 | 8 | 7
COc1ccc(NC(=O)Cn2nc(C)c3ccccc3c2=O)cc1 | 37* | 2 | 33 | 2 | -6 | 4
CCOc1ccc(C2c3[nH]c4ccccc4c3C[C@H]3C(=O)N(C4CCN(Cc5ccccc5)CC4)CC(=O)N23)cc1OC (some centres undefined) | -5 | 0 | 2 | 5 | 7 | 35*
Brc1ccc(-c2ccc(/C=N/Nc3nc4ccccc4[nH]3)o2)cc1 | 4 | -4 | 2 | 1 | 1 | 39*
c1ccc(Oc2ncnc3sccc23)cc1 | 64* | 0 | 0 | 0 | -6 | -6
CCc1nnc(NC(=O)CN2CCN(c3ccccc3F)CC2)s1 | 41* | -11 | 0 | 0 | 3 | -5
CCOc1ccc2nc(N(CCN(CC)CC)C(=O)/C=C/c3cccs3)sc2c1 | 31* | -5 | -1 | 6 | -6 | 9
CC(C)CCNC(=O)NC(=O)COC(=O)/C=C/c1cccc([N+](=O)[O-])c1 | 37* | -1 | 6 | 3 | -6 | -4
CCC(C)[C@H](NC(=O)N1CCC(C)CC1)C(=O)OC (some centres undefined) | 52* | 0 | 0 | -1 | -2 | -2
CCOC(=O)c1ccc(S(=O)(=O)NNC(=O)COc2cccc(C)c2)cc1 | -1 | -6 | 0 | 3 | 4 | -6
CCN(CC(=O)Nc1c(F)cccc1F)C(=O)Cn1[nH]c(=O)c2ccccc2c1=O | 78* | -14 | 0 | 0 | 7 | 2
CN(CC(=O)Nc1ccccc1Cl)C(=O)COC(=O)c1ccc(C(F)(F)F)cc1 | 0 | 2 | -1 | -1 | -6 | -8
O=C(CCSc1nc2ccccc2s1)N/N=C/c1c(O)ccc2ccccc12 | 3 | -9 | -1 | 2 | 10 | 21*
CC(C)=CC(=O)Nc1cccc(S(=O)(=O)NC2=NCCCCC2)c1 | 47* | 2 | 1 | 1 | -10 | -2
CCSC1=N/C(=C\c2ccccc2)C(=O)N1 | 61* | -10 | 0 | 4 | 1 | 8
Cc1cc(C(C)(C)C)cc(C)c1C[n+]1ccc2ccccc2c1 | -10 | 5 | 0 | 0 | 6 | -11
COc1ccc(/C=N/NC(=O)c2ccccc2)cc1CN1CCN(c2ccc(F)cc2)CC1 | -1 | 3 | 0 | 0 | -2 | 2
O=C(Nc1ccc2c(c1)OCO2)c1cc(-c2cccnc2)nc2ccccc12 | 40* | -1 | 0 | 0 | -7 | -12
CC(C)(C)c1ccc(S(=O)(=O)NNC(=O)c2cc3ccccc3[nH]2)cc1 | 4 | -7 | 0 | 2 | -2 | -14
C1N2CN3CN1CN(C2)C3 | 2 | -4 | -1 | -1 | -1 | 2
O=C1OCc2ccc([N+](=O)[O-])cc21 | / | 6 | -1 | / | 2 | 1
O=C(Nc1ccccc1)Nc1cccc(C(F)(F)F)c1 | 0 | -7 | 0 | 1 | -4 | -5
CCC(c1nnnn1C1CCCCC1)N1CCN(C(=O)c2ccco2)CC1 (centres undefined) | 0 | 15 | -1 | -1 | -8 | -4
Cc1ccc(CNC(=O)c2ccc(S(=O)(=O)N3CCCCCC3)cc2)cc1 | / | 14 | / | / | 16 | /
O=C(CN1CCN(CC(=O)Nc2cccc(F)c2)CC1)Nc1ccc(-c2ccccc2)cc1 | 58* | 0 | -1 | 10 | 5 | 1
